From the M2OR odorant receptor database
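Note: active if original authors judged signal statistically different from baseline.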

What follows are compounds tested against T1, OR13C3 (Homo sapiens) (UniProt Q8NGS6). Conditions: stereoisomer not certain.
T1 sequence (whole entry): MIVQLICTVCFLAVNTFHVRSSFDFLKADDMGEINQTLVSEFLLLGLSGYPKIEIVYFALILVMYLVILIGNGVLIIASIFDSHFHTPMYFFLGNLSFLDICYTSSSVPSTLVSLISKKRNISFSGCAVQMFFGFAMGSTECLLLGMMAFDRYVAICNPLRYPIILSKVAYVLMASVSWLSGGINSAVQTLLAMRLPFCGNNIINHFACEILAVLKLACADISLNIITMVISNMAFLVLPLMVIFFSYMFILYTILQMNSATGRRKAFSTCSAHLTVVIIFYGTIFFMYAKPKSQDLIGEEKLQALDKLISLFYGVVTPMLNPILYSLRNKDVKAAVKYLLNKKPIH
Outline: (§1)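 Whether a receptor–molecule pair is responsive (active) rests on the original authors' judgment that its measured signal was statistically different from baseline. Pairs without that judgment are non-responsive (inactive). Sources used varied assay methods, commonly transient luciferase assays in mammalian cell lines.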
For `CC1=NC(C)C(C)S1` (configuration not stated), the “odorant receptor agonist call” value was “inactive”. With `CCCCCC(=O)C(C)C(C)=O` (configuration not stated) the “odorant receptor agonist call” value was “inactive”. In the case of `Cc1cnc(C)c(C)n1`, the “odorant receptor agonist call” value is reported as “inactive”. In the case of `CCC(S)C(C)CO` (configuration not stated), the “odorant receptor agonist call” value is reported as “inactive”. For `CC1CCCCCCCCCCCCC(=O)C1` (configuration not stated), the “odorant receptor agonist call” value was “inactive”. In the case of `CC1=C(O)C(=O)C(C)O1` (configuration not stated), the “odorant receptor agonist call” value is reported as “inactive”. For `CC1=C(O)C(=O)OC1C` (configuration not stated), the “odorant receptor agonist call” value was “inactive”. With `CCCC(S)CCOC(C)=O` (configuration not stated) the “odorant receptor agonist call” value was “inactive”. `CC(CO)CS` (configuration not stated) was tested, and the “odorant receptor agonist call” value was “inactive”. With `CC(=O)c1c(C)c([N+](=O)[O-])c(C(C)(C)C)c([N+](=O)[O-])c1C` the “odorant receptor agonist call” value was “inactive”. `CCCCCC(S)C(C)CO` (configuration not stated) was tested, and the “odorant receptor agonist call” value was “inactive”. For `CCC1OC(C)=C(O)C1=O` (configuration not stated), the “odorant receptor agonist call” value was “inactive”. `CCCCCCC=CCCC=O` was tested, and the “odorant receptor agonist call” value was “inactive”. `CCC1OC(=O)C(O)=C1C` (configuration not stated) was tested, and the “odorant receptor agonist call” value was “inactive”. For `CCCCC(S)C(C)CO` (configuration not stated), the “odorant receptor agonist call” value was “inactive”.

These compounds were tested against T2, OR13C4 (Homo sapiens) (UniProt Q8NGS5). Conditions: stereoisomer not certain.
T2 sequence (whole entry): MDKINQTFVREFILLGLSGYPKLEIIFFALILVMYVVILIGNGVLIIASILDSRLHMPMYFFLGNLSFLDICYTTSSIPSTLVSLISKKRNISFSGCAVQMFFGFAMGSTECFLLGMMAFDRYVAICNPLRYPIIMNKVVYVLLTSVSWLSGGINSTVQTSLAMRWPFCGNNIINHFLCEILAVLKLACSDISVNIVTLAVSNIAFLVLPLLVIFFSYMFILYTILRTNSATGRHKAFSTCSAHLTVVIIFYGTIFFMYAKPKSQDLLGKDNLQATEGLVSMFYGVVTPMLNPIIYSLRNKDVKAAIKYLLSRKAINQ
Outline: as §1
In the case of `CC1=NC(C)C(C)S1` (configuration not stated), the “odorant receptor agonist call” value is reported as “inactive”. For `CCCCCC(=O)C(C)C(C)=O` (configuration not stated), the “odorant receptor agonist call” value was “inactive”. For `Cc1cnc(C)c(C)n1`, the “odorant receptor agonist call” value was “inactive”. With `CCC(S)C(C)CO` (configuration not stated) the “odorant receptor agonist call” value was “inactive”. In the case of `CC1CCCCCCCCCCCCC(=O)C1` (configuration not stated), the “odorant receptor agonist call” value is reported as “inactive”. In the case of `CC1=C(O)C(=O)C(C)O1` (configuration not stated), the “odorant receptor agonist call” value is reported as “inactive”. For `CC1=C(O)C(=O)OC1C` (configuration not stated), the “odorant receptor agonist call” value was “inactive”. In the case of `CCCC(S)CCOC(C)=O` (configuration not stated), the “odorant receptor agonist call” value is reported as “inactive”. `CC(CO)CS` (configuration not stated) was tested, and the “odorant receptor agonist call” value was “inactive”. For `CC(=O)c1c(C)c([N+](=O)[O-])c(C(C)(C)C)c([N+](=O)[O-])c1C`, the “odorant receptor agonist call” value was “inactive”. In the case of `CCCCCC(S)C(C)CO` (configuration not stated), the “odorant receptor agonist call” value is reported as “inactive”. `CCC1OC(C)=C(O)C1=O` (configuration not stated) was tested, and the “odorant receptor agonist call” value was “inactive”. With `CCCCCCC=CCCC=O` the “odorant receptor agonist call” value was “inactive”. For `CCC1OC(=O)C(O)=C1C` (configuration not stated), the “odorant receptor agonist call” value was “inactive”. `CCCCC(S)C(C)CO` (configuration not stated) was tested, and the “odorant receptor agonist call” value was “inactive”.

What follows are compounds tested against T3, OR13C5 (Homo sapiens) (UniProt Q8NGS8). Conditions: stereoisomer not certain.
T3 sequence (whole entry): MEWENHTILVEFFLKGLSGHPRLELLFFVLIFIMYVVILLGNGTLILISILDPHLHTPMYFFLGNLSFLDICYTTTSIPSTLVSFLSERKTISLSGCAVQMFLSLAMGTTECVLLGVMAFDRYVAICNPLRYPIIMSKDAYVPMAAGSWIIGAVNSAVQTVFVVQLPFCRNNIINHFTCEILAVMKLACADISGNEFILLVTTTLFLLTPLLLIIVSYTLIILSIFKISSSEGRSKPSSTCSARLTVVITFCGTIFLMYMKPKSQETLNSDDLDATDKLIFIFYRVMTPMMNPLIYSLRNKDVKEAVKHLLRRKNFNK
Outline: as §1
With `CC1=NC(C)C(C)S1` (configuration not stated) the “odorant receptor agonist call” value was “inactive”. With `CCCCCC(=O)C(C)C(C)=O` (configuration not stated) the “odorant receptor agonist call” value was “inactive”. For `Cc1cnc(C)c(C)n1`, the “odorant receptor agonist call” value was “inactive”. With `CCC(S)C(C)CO` (configuration not stated) the “odorant receptor agonist call” value was “inactive”. For `CC1CCCCCCCCCCCCC(=O)C1` (configuration not stated), the “odorant receptor agonist call” value was “inactive”. For `CC1=C(O)C(=O)C(C)O1` (configuration not stated), the “odorant receptor agonist call” value was “inactive”. `CC1=C(O)C(=O)OC1C` (configuration not stated) was tested, and the “odorant receptor agonist call” value was “inactive”. With `CCCC(S)CCOC(C)=O` (configuration not stated) the “odorant receptor agonist call” value was “inactive”. For `CC(CO)CS` (configuration not stated), the “odorant receptor agonist call” value was “active”. `CC(=O)c1c(C)c([N+](=O)[O-])c(C(C)(C)C)c([N+](=O)[O-])c1C` was tested, and the “odorant receptor agonist call” value was “inactive”. `CCCCCC(S)C(C)CO` (configuration not stated) was tested, and the “odorant receptor agonist call” value was “inactive”. `CCC1OC(C)=C(O)C1=O` (configuration not stated) was tested, and the “odorant receptor agonist call” value was “inactive”. With `CCCCCCC=CCCC=O` the “odorant receptor agonist call” value was “inactive”. With `CCC1OC(=O)C(O)=C1C` (configuration not stated) the “odorant receptor agonist call” value was “inactive”. In the case of `CCCCC(S)C(C)CO` (configuration not stated), the “odorant receptor agonist call” value is reported as “inactive”.

These compounds were tested against T4, OR13C8 (Homo sapiens) (UniProt Q8NGS7). Conditions: stereoisomer not certain.
T4 sequence (whole entry): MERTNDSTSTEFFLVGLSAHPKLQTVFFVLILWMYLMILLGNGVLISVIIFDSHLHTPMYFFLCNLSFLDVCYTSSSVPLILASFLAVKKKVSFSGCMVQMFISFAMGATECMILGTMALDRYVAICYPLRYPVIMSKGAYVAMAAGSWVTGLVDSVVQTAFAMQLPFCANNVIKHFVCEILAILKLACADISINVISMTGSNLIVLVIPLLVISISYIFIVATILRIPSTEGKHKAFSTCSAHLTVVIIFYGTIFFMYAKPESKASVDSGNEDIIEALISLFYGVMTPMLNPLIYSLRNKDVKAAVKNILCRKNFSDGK
Outline: as §1
`CC1=NC(C)C(C)S1` (configuration not stated) was tested, and the “odorant receptor agonist call” value was “inactive”. With `CCCCCC(=O)C(C)C(C)=O` (configuration not stated) the “odorant receptor agonist call” value was “inactive”. `Cc1cnc(C)c(C)n1` was tested, and the “odorant receptor agonist call” value was “inactive”. For `CCC(S)C(C)CO` (configuration not stated), the “odorant receptor agonist call” value was “inactive”. For `CC1CCCCCCCCCCCCC(=O)C1` (configuration not stated), the “odorant receptor agonist call” value was “inactive”. For `CC1=C(O)C(=O)C(C)O1` (configuration not stated), the “odorant receptor agonist call” value was “inactive”. With `CC1=C(O)C(=O)OC1C` (configuration not stated) the “odorant receptor agonist call” value was “inactive”.
